Bioassay records (PubChem BioAssay)
Sampled rows, rich in hits. Any-hit rate of the full collection: about 1.9%.
M4 antag = human M4 muscarinic receptor antagonists, primary screen, CHO cells, Fluo-8 calcium fluorescence; Muscarinic acetylcholine receptor M4 (Homo sapiens), P08173; CHO-hM4 cells, ACh EC80; inhibition, % at 3 µM; 0.73% of 360,000 active;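 active = inhibition above its plate's cutoff, the mean inhibition of sample wells plus 3 SD, cut at about 27% in these data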
Target sequence (P08173 whole entry, looked up): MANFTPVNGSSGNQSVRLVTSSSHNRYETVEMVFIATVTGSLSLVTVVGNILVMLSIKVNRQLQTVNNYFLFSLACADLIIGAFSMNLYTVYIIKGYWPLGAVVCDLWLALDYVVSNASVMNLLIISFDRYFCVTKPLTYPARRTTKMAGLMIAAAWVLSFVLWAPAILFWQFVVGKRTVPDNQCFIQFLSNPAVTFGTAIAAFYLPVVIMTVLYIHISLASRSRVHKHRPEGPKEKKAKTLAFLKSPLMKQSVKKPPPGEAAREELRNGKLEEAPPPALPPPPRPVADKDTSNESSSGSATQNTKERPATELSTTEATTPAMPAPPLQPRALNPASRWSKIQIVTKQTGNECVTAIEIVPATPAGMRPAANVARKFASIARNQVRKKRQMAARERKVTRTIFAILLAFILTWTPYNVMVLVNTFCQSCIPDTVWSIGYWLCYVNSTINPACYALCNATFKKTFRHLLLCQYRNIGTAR
CHRM4 agonist = human M4 muscarinic receptor agonists, primary screen, CHO-K1 cells, Fluo-8 calcium fluorescence | 0.14% of 360,000 active | activation, % at 3 µM | CHO-K1 hM4/Gqi5; vehicle 0%, full acetylcholine response 100% | Muscarinic acetylcholine receptor M4 (Homo sapiens), P08173 | AID 624127, 2012;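 active = activation above the run mean over all test wells plus 3 SD, cut at about 32% in these data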;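 also: peak over basal fluorescence ratio per well then scaled between controls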
M5 antag = human M5 muscarinic receptor antagonists, primary screen, CHO cells, Fluo-8 calcium fluorescence | Muscarinic acetylcholine receptor M5 (Homo sapiens), P08912 | 0.59% of 360,000 active | inhibition, % at 3 µM | CHO-hM5 cells, ACh EC80;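 active = inhibition above a per-plate cutoff, the mean of that plate's test compounds plus 3 SD, cut at about 27% in these data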
CHRM5 agonist = human M5 muscarinic receptor agonists, primary screen, CHO-K1 cells, Fluo-8 calcium fluorescence | Muscarinic acetylcholine receptor M5 (Homo sapiens), P08912 | CHO-K1 hM5 cells; 0% DMSO wells, 100% maximal acetylcholine response | activation, % at 3 µM | 0.19% of 360,000 active | AID 624037, 2012;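 active = activation above the run's mean over test compounds plus 3 SD, cut at about 23% in these data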;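 also: signal is peak over basal fluorescence ratio across the kinetic read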
CHRM5 PAM = human M5 muscarinic receptor positive allosteric modulators, primary screen, CHO-K1 cells, Fluo-8 calcium fluorescence. Muscarinic acetylcholine receptor M5 (Homo sapiens), P08912. CHO-K1 hM5, ACh EC20 PAM; 0% = ACh EC20, 100% = ACh EC100. 0.3% of 360,000 active. activation, % at 3 µM;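 active = activation above the run cutoff, the mean activation of all test compounds plus 3 SD, cut at about 18% in these data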
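Assay system: CHO-K1 hM5 cells / Incubation: Fluo-8 loading 80 min at 37 °C plus 30 min room temperature / Technique: Fluo-8 calcium dye fluorescence, kinetic read / Repeats: single replicate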
CHRM4 PAM = human M4 muscarinic receptor positive allosteric modulators, primary screen, CHO-K1 cells, Fluo-8 calcium fluorescence; Muscarinic acetylcholine receptor M4 (Homo sapiens), P08173; CHO-K1 hM4/Gqi5, ACh EC20; 0% = ACh EC20, 100% = maximal ACh; activation, % at 3 µM; 0.4% of 360,000 active;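 active = activation above its plate's cutoff, the mean activation of sample wells plus 3 SD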
A number is an active result; i = inactive; ! = not confirmed by another sample.

SMILES	M4 antag	CHRM4 agonist	M5 antag	CHRM5 agonist	CHRM5 PAM	CHRM4 PAM
O=C(CC1C(=O)NCCN1CC1CCCCC1)NCc1cc(F)ccc1F (centres undefined)	i	i	27.2	i	i	i
CC(C)(C)NC(=O)C(c1ccccn1)N(C(=O)c1csnn1)C1CCCCC1 (centres undefined)	i	i	i	i	i	i
COc1ccc(CN2C[C@@H](CO)O[C@@H](n3cnc4c(NCc5ccncc5)ncnc43)C2)cc1	i	i	i	i	i	i
Cc1ccccc1C(=O)N1CCN(S(=O)(=O)c2cccs2)CC1	27.0	i	i	i	i	i
CCOC(=O)CSc1nnc(CNC(=O)c2cccc(C)c2)n1C	i	i	i	i	i	i
O=C(O)CCN1CC2([N+](=O)[O-])CC=C(OCCO)C([N+](=O)[O-])(C1)C2 (centres undefined)	i	i	i	i	i	i
Cc1csc2c(SCC(=O)NNC(=O)C(Cl)Cl)ncnc12	i	i	i	i	i	i
Cc1ccc(C)c(C(=O)CSc2n[nH]c(C(C)C)n2)c1	i	i	i	i	34	i
CCCNC(=O)c1nnsc1S(=O)(=O)c1ccc(Cl)cc1	64.7	i	i	i	i	i
C=CCNc1sc(C(=O)c2ccccc2)c(N)c1-c1nc2ccccc2s1	i	i	i	i	20	29
CC(C)(C)c1ccc(-n2nc(C#N)c(Cl)cc2=O)cc1	54	i	33	i	i	i
COc1cccc(N2CCN(C(=O)CC(C)(C)CC3=NS(=O)(=O)c4ccccc4N3)CC2)c1	i	i	27	i	i	i
Cc1ccc(NC2=C/C(=N/S(=O)(=O)c3cccs3)c3ccccc3C2=O)cc1C	i	i	i	i	i	i
O=C(NCC1CCN(Cc2ccc(F)cc2)CC1)C1CCCN(c2ncnc3c2nc2n3CCCCC2)C1 (centres undefined)	36	i	i	i	i	i
C1=CC2CC1CC2CN1CCN(c2ccccc2)CC1 (centres undefined)	i	i	i	i	i	i
COc1ccccc1OCC(O)CN1CCN(CC(=O)Nc2c(C)cccc2C)CC1 (centres undefined)	28.3!	i	i	i	i	i
CC(C)c1ccc(N2C(=O)CSC23C(=O)N2CCCc4cccc3c42)cc1 (centres undefined)	90	i	48	i	i	i
COc1ccc(OC)c(NC(=O)NNC(=O)COc2ccc(-c3ccccc3)cc2)c1	i	i	i	i	i	i
COc1ccc(NC(=O)c2ccccc2N2C(=O)C3C4C=CC(C5CC45)C3C2=O)c(OC)c1 (centres undefined)	i	i	i	i	i	15.0
O=C(CC1C(=O)NCCN1Cc1ccc(F)cc1)NC1CCCCCCC1 (centres undefined)	45	i	i	i	i	i
O=C(CN1CCCC1)N1c2ccccc2Sc2ccc(C(F)(F)F)cc21	95	i	99	i	i	i
O=C(Nc1nc(-c2ccccc2)cs1)c1ccc(N2CCOCC2)c([N+](=O)[O-])c1	44	i	30	i	i	i
CCn1c(=O)c(=O)[nH]c2cc(C(=O)NC3CCCc4ccccc43)ccc21 (centres undefined)	i	i	i	i	i	36.3
CCOC(=O)C1CCN(c2nc3ccccc3nc2C(C#N)C(=O)OC(C)C)CC1 (centres undefined)	i	i	i	i	i	i
CCN(CC)CCOC(=O)c1ccc(Cl)cc1	i	i	i	i	i	i
SMILES	M4 antag	CHRM4 agonist	M5 antag	CHRM5 agonist	CHRM5 PAM	CHRM4 PAM
c1ccc(CN2OCC3Cn4c(nc5ccccc54)C32)cc1 (centres undefined)	i	i	i	i	i	i
COC(=O)N/N=C(\C)c1ccc(-n2ccnc2)cc1	i	i	i	i	i	i
CC(NC(=O)Nc1ccc([N+](=O)[O-])cc1)C(c1ccccc1)N1CCOCC1 (centres undefined)	i	76	i	31	i	i
CCOC(=O)C1CCCN(C(=O)C2CCN(S(=O)(=O)c3ccc4ccccc4c3)CC2)C1 (centres undefined)	i	i	i	i	i	i
COC(=O)[C@@]12C[C@@H](CC(=O)NCCc3ccccc3OC)C(=O)N(Cc3ccco3)C1=CCC(C)(C)C2	i	i	i	i	i	i
O=C(Nc1cccnc1)c1cc(Br)c(Br)s1	i	i	i	26	i	i
CC(=O)c1c(C)[nH]c(C(=O)OCc2ccccc2)c1C	i	i	i	i	i	i
CS(=O)(=O)c1ccc2nc(NC(=O)CCNC(=O)c3ccccc3Cl)sc2c1	i	i	i	i	i	i
CCOc1ccc(CCN2C(=S)N([C@@H](Cc3ccc(O)cc3)CN3CCC[C@@H]3CN3C(=S)NC[C@@H]3CC(C)C)C[C@@H]2Cc2ccccc2)cc1	i	i	i	i	i	23
CCCc1cc(C(=O)N2CCCC(C(=O)c3ccc(Cl)cc3)C2)n(C)n1 (centres undefined)	i	i	i	i	i	i
C(=C\c1ccccc1)/CN1CCN(C(c2cccc3ccccc23)c2nnnn2Cc2ccccc2)CC1 (centres undefined)	i	i	37.5	i	i	i
Cc1ccc(OC(=O)CCS(=O)(=O)c2ccc(C)cc2)cc1	i	i	i	i	i	18
COc1cccc(NC(=O)COC(=O)CNS(=O)(=O)c2c(F)cccc2F)c1	i	i	i	i	i	i
CCOC(=O)c1c(-c2ccc(C)o2)csc1NC(=O)CSc1nnc(C)s1	i	i	i	i	i	i
O=C(O)CSc1nnc(CSc2nc3ccccc3s2)n1-c1ccccc1	i	i	i	i	20	i
Brc1ccc(OCc2ccccc2)c(CNCc2ccncc2)c1	29.4	i	i	i	i	i
CC(=O)c1cnc(N2CCCCC2)nc1C	31	i	i	i	18	i
CC(=O)Nc1scc(C)c1-c1nc2ccccc2s1	i	i	i	i	i	i
O=C(c1ccc(Cl)cc1)N(Cc1ccco1)C1CCS(=O)(=O)C1 (centres undefined)	i	i	i	i	i	i
O=C(c1ccc2c(=O)n3c(nc2c1)CCCCC3)N1CCN(C(c2ccccc2)c2ccccc2)CC1	63.8	i	i	i	i	i
O=C(Nc1ccccc1N1CCOCC1)c1ccccc1NS(=O)(=O)c1ccc(F)cc1	i	i	i	i	i	i
Cc1ccc2c(c1)C(=C(C#N)C#N)C(=O)N2CCN1CCCCC1	i	i	i	i	i	i
